Activity calls are given as the source filed them. The rule behind the calls is not given here.
How the values were obtained:
[1] = Permeability in human Caco2 cells; type: ADME, cell-based; conditions: Caco-2, read-out: permeability
[2] = Protein binding in human plasma; type: ADME, cell-free; conditions: read-out: PPB (converted)
THP-1 = experiment: Inhibition of LPS-induced TNFalpha production in human THP1 cells pre-incubated for 30 mins before LPS challenge measured 3 hrs after LPS addition
[3] = target: Ribosomal protein S6 kinase alpha-3 (Homo sapiens, UniProt P51812); experiment: Inhibition of RSK2 (unknown origin)
[4] = target: T1, MAP kinase-activated protein kinase 2 (Homo sapiens, UniProt P49137); experiment: Non-ATP competitive inhibition of MK2 (unknown origin) incubated for 30 mins in presence of 1 uM and 100 uM ATP by MK2 IMAP assay
Summary of the method: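 Inhibitor, ATP and MK2 (final 50 pM) were preincubated 30 min. TAMRA-labelled peptide (final 100 nM) was added for 30 min; final DMSO was 1%. Progressive binding reagent stopped the reaction (30 min); read at ex 530/em 580 nm. Values are means of duplicates or triplicates.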
Target sequence in this assay (P49137 whole entry, looked up): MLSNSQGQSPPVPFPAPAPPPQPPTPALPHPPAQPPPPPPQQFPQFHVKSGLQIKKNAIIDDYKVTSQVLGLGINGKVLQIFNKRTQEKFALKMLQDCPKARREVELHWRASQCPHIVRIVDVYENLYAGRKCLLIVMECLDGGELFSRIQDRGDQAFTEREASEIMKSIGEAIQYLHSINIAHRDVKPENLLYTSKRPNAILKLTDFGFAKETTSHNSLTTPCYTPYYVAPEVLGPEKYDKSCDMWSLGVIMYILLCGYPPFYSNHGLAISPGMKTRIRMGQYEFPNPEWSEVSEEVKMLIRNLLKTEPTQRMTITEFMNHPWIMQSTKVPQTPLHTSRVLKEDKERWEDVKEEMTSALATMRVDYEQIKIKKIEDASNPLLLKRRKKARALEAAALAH

[5] = target: Tyrosine-protein kinase Lck (Homo sapiens, UniProt P06239); experiment: Inhibition of LCK (unknown origin)
[6] = target: Mitogen-activated protein kinase 1 (Homo sapiens, UniProt P28482); experiment: Inhibition of ERK2 (unknown origin)
[7] = target: Calcium/calmodulin-dependent protein kinase type IV (Homo sapiens, UniProt Q16566); experiment: Inhibition of CAMK4 (unknown origin)
[8] = target: T1, MAP kinase-activated protein kinase 2; experiment: Inhibition of MK2 (unknown origin) incubated for 30 mins by MK2 IMAP assay
Target sequence in this assay (P49137 whole entry): as the sequence (P49137 whole entry, looked up) above

[9] = target: Testis-specific serine/threonine-protein kinase 2 (Homo sapiens, UniProt Q96PF2); experiment: Inhibition of TSSK2 (unknown origin)
[10] = target: Inhibitor of nuclear factor kappa-B kinase subunit beta (Homo sapiens, UniProt O14920); experiment: Inhibition of IKKB (unknown origin)
[11] = target: Epidermal growth factor receptor (Homo sapiens, UniProt P00533); experiment: Inhibition of EGFR (unknown origin)
[12] = target: Hepatocyte growth factor receptor (Homo sapiens, UniProt P08581); experiment: Inhibition of MET (unknown origin)
[13] = target: Vascular endothelial growth factor receptor 2 (Homo sapiens, UniProt P35968); experiment: Inhibition of KDR (unknown origin)
[14] = target: Rho-associated protein kinase 2 (Homo sapiens, UniProt O75116); experiment: Inhibition of ROCK2 (unknown origin)
[15] = target: Tyrosine-protein kinase JAK2 (Homo sapiens, UniProt O60674); experiment: Inhibition of JAK2 (unknown origin)
[16] = target: Insulin-like growth factor 1 receptor (Homo sapiens, UniProt P08069); experiment: Inhibition of IGF1R (unknown origin)
[17] = target: T1, MAP kinase-activated protein kinase 2; experiment: Inhibition of MK2 in human THP1 cells assessed as reduction in LPS-induced HSP27 Ser78 phosphorylation after 60 mins; type: cell-based, THP-1
Target sequence in this assay (P49137 whole entry): as the sequence (P49137 whole entry, looked up) above

Ephrin type-B receptor 4 = Ephrin type-B receptor 4 (Homo sapiens, UniProt P54760); experiment: Inhibition of EPHB4 (unknown origin)
[18] = target: Interleukin-1 receptor-associated kinase 4 (Homo sapiens, UniProt Q9NWZ3); experiment: Inhibition of IRAK4 (unknown origin)
[19] = target: Cyclin-dependent kinase 2 (Homo sapiens, UniProt P24941); experiment: Inhibition of CDK2 (unknown origin)
[20] = target: Serine/threonine-protein kinase 3 (Homo sapiens, UniProt Q13188); experiment: Inhibition of MST2 (unknown origin)
[21] = target: Serine/threonine-protein kinase PLK3 (Homo sapiens, UniProt Q9H4B4); experiment: Inhibition of PLK3 (unknown origin)
[22] = target: Protein kinase C alpha type (Homo sapiens, UniProt P17252); experiment: Inhibition of PKCA (unknown origin)
[23] = target: Receptor-type tyrosine-protein kinase FLT3 (Homo sapiens, UniProt P36888); experiment: Inhibition of FLT3 (unknown origin)
[24] = target: Serine/threonine-protein kinase Nek2 (Homo sapiens, UniProt P51955); experiment: Inhibition of NEK2 (unknown origin)
[25] = target: RAC-alpha serine/threonine-protein kinase (Homo sapiens, UniProt P31749); experiment: Inhibition of AKT1 (unknown origin)
[26] = target: Serine/threonine-protein kinase Chk1 (Homo sapiens, UniProt O14757); experiment: Inhibition of CHK1 (unknown origin)
[27] = target: Glycogen synthase kinase-3 beta (Homo sapiens, UniProt P49841); experiment: Inhibition of GSK3B (unknown origin)
[28] = AUC (0 to 6 hrs) in Sprague-Dawley rat at 10 mg/kg, po; type: ADME, organism-based; set-up: time < 6 hr, dose 10 mg/kg, route oral; conditions: plasma
Summary of the method: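 Sprague–Dawley rats were dosed orally with the compound in 20% HPBCD vehicle. AUC was calculated over 0 to 6 h.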

[29] = target: Casein kinase I isoform delta (Homo sapiens, UniProt P48730); experiment: Inhibition of CSNK1D (unknown origin)
Sequence of Casein kinase I isoform delta (P48730 whole entry, canonical isoform): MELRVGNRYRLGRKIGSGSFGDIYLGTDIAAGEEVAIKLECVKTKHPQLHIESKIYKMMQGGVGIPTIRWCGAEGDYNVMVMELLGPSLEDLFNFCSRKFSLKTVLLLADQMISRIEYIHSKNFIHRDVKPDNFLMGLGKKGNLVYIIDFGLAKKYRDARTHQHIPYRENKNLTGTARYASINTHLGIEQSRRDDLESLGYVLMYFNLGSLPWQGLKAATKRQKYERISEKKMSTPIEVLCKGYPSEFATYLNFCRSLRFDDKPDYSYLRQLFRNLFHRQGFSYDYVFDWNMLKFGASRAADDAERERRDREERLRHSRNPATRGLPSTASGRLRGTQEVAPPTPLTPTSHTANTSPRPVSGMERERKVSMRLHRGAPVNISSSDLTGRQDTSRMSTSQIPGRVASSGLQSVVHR

Sequence of Inhibitor of nuclear factor kappa-B kinase subunit beta (O14920 whole entry): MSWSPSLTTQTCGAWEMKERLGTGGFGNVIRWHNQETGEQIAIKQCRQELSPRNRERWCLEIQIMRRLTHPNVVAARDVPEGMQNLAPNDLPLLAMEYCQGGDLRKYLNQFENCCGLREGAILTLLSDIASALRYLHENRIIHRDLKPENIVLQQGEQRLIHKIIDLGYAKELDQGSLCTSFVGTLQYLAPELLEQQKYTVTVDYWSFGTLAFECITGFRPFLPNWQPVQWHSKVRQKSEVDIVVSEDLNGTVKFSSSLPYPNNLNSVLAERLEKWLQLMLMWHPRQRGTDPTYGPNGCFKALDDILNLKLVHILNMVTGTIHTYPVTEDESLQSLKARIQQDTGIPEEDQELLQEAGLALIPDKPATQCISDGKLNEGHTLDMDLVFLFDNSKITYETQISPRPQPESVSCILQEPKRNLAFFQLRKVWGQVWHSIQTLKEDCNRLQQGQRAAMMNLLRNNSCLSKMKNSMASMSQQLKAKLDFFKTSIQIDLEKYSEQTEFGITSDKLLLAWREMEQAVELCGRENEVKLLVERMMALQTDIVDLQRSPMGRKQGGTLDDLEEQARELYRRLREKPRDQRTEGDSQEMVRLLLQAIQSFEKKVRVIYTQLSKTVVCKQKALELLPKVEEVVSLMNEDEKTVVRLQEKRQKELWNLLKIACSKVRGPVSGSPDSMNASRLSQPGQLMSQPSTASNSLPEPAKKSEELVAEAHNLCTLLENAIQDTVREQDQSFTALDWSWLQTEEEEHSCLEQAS
Sequence of Serine/threonine-protein kinase Chk1 (O14757 whole entry): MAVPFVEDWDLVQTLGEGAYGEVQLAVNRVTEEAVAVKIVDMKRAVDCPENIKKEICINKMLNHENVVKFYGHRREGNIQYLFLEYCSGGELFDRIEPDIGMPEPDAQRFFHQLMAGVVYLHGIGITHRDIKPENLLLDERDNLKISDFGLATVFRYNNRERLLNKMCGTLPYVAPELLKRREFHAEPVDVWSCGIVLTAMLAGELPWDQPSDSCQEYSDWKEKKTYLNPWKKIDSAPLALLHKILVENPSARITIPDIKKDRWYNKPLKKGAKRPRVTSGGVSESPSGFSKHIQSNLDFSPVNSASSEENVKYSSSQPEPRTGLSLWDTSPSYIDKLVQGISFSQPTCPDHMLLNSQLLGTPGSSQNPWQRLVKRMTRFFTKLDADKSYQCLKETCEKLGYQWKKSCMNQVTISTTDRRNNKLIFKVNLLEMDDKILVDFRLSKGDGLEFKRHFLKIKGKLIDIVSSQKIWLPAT
Sequence of Receptor-type tyrosine-protein kinase FLT3 (P36888 whole entry): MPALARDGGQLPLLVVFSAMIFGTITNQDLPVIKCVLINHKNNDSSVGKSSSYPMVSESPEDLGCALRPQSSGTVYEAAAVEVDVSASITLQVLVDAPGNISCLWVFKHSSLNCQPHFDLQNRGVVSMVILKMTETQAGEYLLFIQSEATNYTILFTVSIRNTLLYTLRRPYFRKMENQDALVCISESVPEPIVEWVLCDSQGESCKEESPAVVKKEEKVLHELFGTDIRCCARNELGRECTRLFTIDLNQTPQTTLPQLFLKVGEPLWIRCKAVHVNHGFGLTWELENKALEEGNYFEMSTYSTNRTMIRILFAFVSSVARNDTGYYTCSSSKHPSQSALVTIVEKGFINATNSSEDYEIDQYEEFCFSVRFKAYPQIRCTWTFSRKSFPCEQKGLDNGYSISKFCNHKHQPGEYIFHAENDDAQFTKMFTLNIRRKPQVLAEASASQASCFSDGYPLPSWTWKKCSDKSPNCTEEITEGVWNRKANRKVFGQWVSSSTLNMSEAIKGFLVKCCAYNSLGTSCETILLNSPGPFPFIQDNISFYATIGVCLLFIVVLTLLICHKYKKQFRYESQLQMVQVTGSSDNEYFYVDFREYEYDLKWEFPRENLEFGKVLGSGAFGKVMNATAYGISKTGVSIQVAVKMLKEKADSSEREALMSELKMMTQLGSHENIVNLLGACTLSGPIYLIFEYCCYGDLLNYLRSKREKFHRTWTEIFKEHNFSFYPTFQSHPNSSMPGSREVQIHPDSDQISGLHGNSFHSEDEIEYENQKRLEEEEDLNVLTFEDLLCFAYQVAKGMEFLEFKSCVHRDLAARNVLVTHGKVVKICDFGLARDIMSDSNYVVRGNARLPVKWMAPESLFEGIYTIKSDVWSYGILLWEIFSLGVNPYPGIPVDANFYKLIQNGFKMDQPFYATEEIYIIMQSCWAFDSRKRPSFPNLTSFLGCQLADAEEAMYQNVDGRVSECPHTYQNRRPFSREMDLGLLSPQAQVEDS
Sequence of Ephrin type-B receptor 4 (P54760 whole entry): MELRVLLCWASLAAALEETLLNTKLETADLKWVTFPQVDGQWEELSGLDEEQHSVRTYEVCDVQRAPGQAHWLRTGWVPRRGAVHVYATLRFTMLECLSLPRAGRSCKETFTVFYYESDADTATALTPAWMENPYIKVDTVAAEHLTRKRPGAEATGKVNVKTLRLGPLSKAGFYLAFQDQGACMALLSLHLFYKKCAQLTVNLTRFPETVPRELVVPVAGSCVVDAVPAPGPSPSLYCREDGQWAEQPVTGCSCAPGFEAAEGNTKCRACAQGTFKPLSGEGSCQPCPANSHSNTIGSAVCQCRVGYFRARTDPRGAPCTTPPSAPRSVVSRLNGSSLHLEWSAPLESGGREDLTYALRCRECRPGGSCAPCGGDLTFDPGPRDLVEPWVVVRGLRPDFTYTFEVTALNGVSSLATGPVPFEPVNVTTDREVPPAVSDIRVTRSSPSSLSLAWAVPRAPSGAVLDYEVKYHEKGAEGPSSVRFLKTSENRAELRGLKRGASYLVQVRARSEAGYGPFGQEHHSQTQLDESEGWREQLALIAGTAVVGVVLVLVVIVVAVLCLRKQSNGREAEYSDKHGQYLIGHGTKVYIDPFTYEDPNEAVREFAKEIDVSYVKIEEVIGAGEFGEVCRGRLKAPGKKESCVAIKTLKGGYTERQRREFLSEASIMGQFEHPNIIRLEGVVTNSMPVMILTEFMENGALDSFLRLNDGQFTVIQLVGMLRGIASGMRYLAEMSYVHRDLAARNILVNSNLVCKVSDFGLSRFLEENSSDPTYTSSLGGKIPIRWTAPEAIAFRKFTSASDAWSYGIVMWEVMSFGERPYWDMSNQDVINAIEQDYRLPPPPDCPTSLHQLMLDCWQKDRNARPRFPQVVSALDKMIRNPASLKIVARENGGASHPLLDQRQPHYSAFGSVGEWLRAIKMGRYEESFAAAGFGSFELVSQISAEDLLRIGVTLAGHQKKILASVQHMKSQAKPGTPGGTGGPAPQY

`O=C1c2oc(-c3ccc(Cl)cc3)cc2Cc2cc(N3CCNCC3)ccc2N1Cc1ccccc1-c1cncnc1` showed a Papp [1] of under 0.1 ×10⁻⁶ cm/s, a fraction unbound [2] of 0.016 and an IC50 (THP-1) of 1.49 µM.

In the case of `Clc1ccc(-c2ccc(-c3nccn3-c3ccc(N4CCNCC4)cc3)o2)cc1`, the Papp [1] is reported as 5 ×10⁻⁶ cm/s, the IC50 [3] is reported as over 30 µM and the inhibition [4] is reported as “Active”. For the same molecule, the IC50 [5] was over 30 µM, the fraction unbound [2] was 0.028 and the IC50 [6] was over 30 µM. It also gave an IC50 [7] of over 30 µM, an IC50 [8] of 0.0255 µM and an IC50 [9] of over 30 µM. For the same molecule, the IC50 [10] was over 30 µM, the IC50 [11] was over 30 µM and the IC50 (THP-1) was 0.8 µM. For the same molecule, the IC50 [12] was over 30 µM, the IC50 [13] was over 30 µM and the IC50 [14] was over 20 µM. It also gave an IC50 [15] of over 30 µM, an IC50 [16] of over 30 µM and an IC50 [17] of 2.14 µM. It also gave an IC50 (Ephrin type-B receptor 4) of over 30 µM, an IC50 [18] of over 30 µM and an IC50 [19] of over 30 µM. The IC50 [20] was over 30 µM, the IC50 [21] was over 30 µM and the IC50 [22] was over 30 µM. The IC50 [23] was over 30 µM, the IC50 [24] was over 30 µM and the IC50 [25] was over 15 µM. For the same molecule, the IC50 [26] was over 30 µM, the IC50 [27] was over 30 µM and the AUC(0-t) at 6 h [28] was 13.3 µM·h. For the same molecule, the IC50 [29] was over 30 µM.

From ChEMBL document CHEMBL3351352, “Discovery of a novel series of potent MK2 non-ATP competitive inhibitors using 1,2-substituted azoles as cis-amide isosteres” (Bioorg Med Chem Lett, 2014)
